Test results: ChEMBL document CHEMBL4622886, “Leucinostatins from Ophiocordyceps spp. and Purpureocillium spp. Demonstrate Selective Antiproliferative Effects in Cells Representing the Luminal Androgen Receptor Subtype of Triple Negative Breast Cancer” (2020)
Activity calls are given as the source filed them. Numbered stars: 1 amine (or outer) side, 2 acyl side, 3 side chain; on linkers, the order of the positions; unused ones are H or OH. Square brackets hold non-standard residues; d marks the D form. Peptide text beside a SMILES is read from it. * marks the point of attachment. X1 = CCC(=O)C[C@@H](O)C[C@@H](C)C[C@H](N[*:1])C(=O)[*:2]; X4 = CCCC[C@@H](O)C[C@@H](C)C[C@H](N[*:1])C(=O)[*:2]; X2 = CCC(=O)/C=C/C[C@@H](C)C[C@H](N[*:1])C(=O)[*:2]; X3 = CCC(=O)CCC[C@@H](C)C[C@H](N[*:1])C(=O)[*:2]; Hexenoyl(2E,4S-Me) = CC[C@H](C)/C=C/C(=O)*; Leu(3R-OH) = CC(C)[C@@H](O)[C@H](N)C(=O)O; NH((S)CH(Me)CH2NMe2) = C[C@@H](CN(C)C)N*; Pro(4S-Me) = C[C@@H]1CN[C@H](C(=O)O)C1; NH((S)CH(CH3)CH2NHMe) = CNC[C@H](C)N*; Aib = CC(C)(N)C(=O)O; βAla = NCCC(=O)O

Key:
[1] = tested on: MDA-MB-453; test: Antiproliferative activity against human MDA-MB-453 cells at 1 to 100 nM incubated for 48 hrs by sulforhodamine B assay; format: functional, cell-based
How it was run: (§1)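 IMEM with 5% FBS and 0.3% gentamicin; cells used within 4 months of thaw. After seeding at set densities and adhering, cells got compound or DMSO vehicle for 48 h, then were fixed and SRB-stained, with A560 read. GI50 (50% proliferation inhibition vs vehicle) came from non-linear regression of concentration-response curves; three independent experiments, each in triplicate.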

[2] = tested on: SUM185PE; test: Antiproliferative activity against human SUM185PE cells at 1 to 100 nM incubated for 48 hrs by sulforhodamine B assay; format: functional, cell-based; how it was run: as §1
[3] = tested on: HCC1937; test: Antiproliferative activity against human HCC1937 cells up to 100 nM incubated for 48 hrs by sulforhodamine B assay; format: functional, cell-based
How it was run: (§2)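 Cells (RPMI-1640 with 5% FBS, 0.5% gentamicin; used within 4 months of thaw) were seeded at set densities, allowed to adhere, then treated 48 h with compound or DMSO vehicle. Cells were fixed and SRB-stained, with absorbance read at 560 nm. GI50 vs vehicle was taken by non-linear regression; three independent experiments, each in triplicate.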

[4] = tested on: HCC1806; test: Antiproliferative activity against human HCC1806 cells up to 100 nM incubated for 48 hrs by sulforhodamine B assay; format: functional, cell-based; how it was run: as §2
[5] = tested on: BT-549; test: Antiproliferative activity against human BT549 cells up to 100 nM incubated for 48 hrs by sulforhodamine B assay; format: functional, cell-based; how it was run: as §2
[6] = tested on: MDA-MB-231; test: Antiproliferative activity against human MDA-MB-231 cells up to 100 nM incubated for 48 hrs by sulforhodamine B assay; format: functional, cell-based; how it was run: as §1
[7] = tested on: HCC1937; test: Antiproliferative activity against human HCC1937 cells at >1 uM incubated for 48 hrs by sulforhodamine B assay; format: functional, cell-based; how it was run: as §2
[8] = tested on: MDA-MB-231; test: Antiproliferative activity against human MDA-MB-231 cells incubated for 48 hrs by sulforhodamine B assay; format: functional; settings: MDA-MB-231, 48 h; how it was run: as §1
[9] = tested on: MDA-MB-453; test: Antiproliferative activity against human MDA-MB-453 cells at > 1 uM incubated for 48 hrs by sulforhodamine B assay; format: functional, cell-based; how it was run: as §1
[10] = tested on: HCC1806; test: Antiproliferative activity against human HCC1806 cells at >1 uM incubated for 48 hrs by sulforhodamine B assay; format: functional, cell-based; how it was run: as §2
[11] = tested on: MDA-MB-231; test: Antiproliferative activity against human MDA-MB-231 cells at > 1 uM incubated for 48 hrs by sulforhodamine B assay; format: functional, cell-based; how it was run: as §1
[12] = tested on: BT-549; test: Antiproliferative activity against human BT549 cells at >1 uM incubated for 48 hrs by sulforhodamine B assay; format: functional, cell-based; how it was run: as §2
[13] = tested on: MDA-MB-453; test: Antiproliferative activity against human MDA-MB-453 cells incubated for 48 hrs by sulforhodamine B assay; format: functional; settings: MDA-MB-453, 48 h; how it was run: as §1
[14] = tested on: SUM185PE; test: Antiproliferative activity against human SUM185PE cells incubated for 48 hrs by sulforhodamine B assay; format: functional; how it was run: as §1

CCC(=O)CCC[C@@H](C)C[C@H](NC(=O)[C@@H]1C[C@H](C)CN1C(=O)/C=C/[C@@H](C)CC)C(=O)N[C@H](C(=O)NC(C)(C)C(=O)N[C@@H](CC(C)C)C(=O)N[C@@H](CC(C)C)C(=O)NC(C)(C)C(=O)NC(C)(C)C(=O)NCCC(=O)N[C@@H](C)CN(C)C)[C@H](O)C(C)C ({Hexenoyl(2E,4S-Me)}-[Pro(4S-Me)][X3][Leu(3R-OH)][Aib]LL[Aib][Aib][βAla]-{NH((S)CH(Me)CH2NMe2)})
active: Activity [1] | Activity [2] | Activity [7] | Activity [9] | Activity [10] | Activity [11] | Activity [12]
inactive: Activity [3] | Activity [4] | Activity [5] | Activity [6]
> 100 nM: GI50 [8]

CC[C@H](C)/C=C/C(=O)N1C[C@@H](C)C[C@H]1C(=O)N[C@@H](CC(C)C)C(=O)N[C@H](C(=O)NC(C)(C)C(=O)N[C@@H](CC(C)C)C(=O)N[C@@H](CC(C)C)C(=O)NC(C)(C)C(=O)NC(C)(C)C(=O)NCCC(=O)N[C@@H](C)CN(C)C)[C@H](O)C(C)C ({Hexenoyl(2E,4S-Me)}-[Pro(4S-Me)]L[Leu(3R-OH)][Aib]LL[Aib][Aib][βAla]-{NH((S)CH(Me)CH2NMe2)})
2.3 nM: GI50 [13]
active: Activity [1] | Activity [2] | Activity [7] | Activity [9] | Activity [10] | Activity [11] | Activity [12]
> 100 nM: GI50 [8]
1.4 nM: GI50 [14]
inactive: Activity [3] | Activity [4] | Activity [5] | Activity [6]

CC[C@H](C)/C=C/C(=O)N1C[C@@H](C)C[C@H]1C(=O)N[C@@H](CC(C)C)C(=O)N[C@H](C(=O)NC(C)(C)C(=O)N[C@@H](CC(C)C)C(=O)N[C@@H](CC(C)C)C(=O)NC(C)(C)C(=O)NC(C)(C)C(=O)NCCC(=O)N[C@@H](C)CNC)[C@H](O)C(C)C ({Hexenoyl(2E,4S-Me)}-[Pro(4S-Me)]L[Leu(3R-OH)][Aib]LL[Aib][Aib][βAla]-{NH((S)CH(CH3)CH2NHMe)})
> 100 nM: GI50 [8]
2.6 nM: GI50 [13]
inactive: Activity [3] | Activity [4] | Activity [5] | Activity [6]
active: Activity [1] | Activity [2] | Activity [7] | Activity [9] | Activity [10] | Activity [11] | Activity [12]
2 nM: GI50 [14]

CCC(=O)/C=C/C[C@@H](C)C[C@H](NC(=O)[C@@H]1C[C@H](C)CN1C(=O)/C=C/[C@@H](C)CC)C(=O)N[C@H](C(=O)NC(C)(C)C(=O)N[C@@H](CC(C)C)C(=O)N[C@@H](CC(C)C)C(=O)NC(C)(C)C(=O)NC(C)(C)C(=O)NCCC(=O)N[C@@H](C)CN(C)C)[C@H](O)C(C)C ({Hexenoyl(2E,4S-Me)}-[Pro(4S-Me)][X2][Leu(3R-OH)][Aib]LL[Aib][Aib][βAla]-{NH((S)CH(Me)CH2NMe2)})
7.9 nM: GI50 [13]
active: Activity [1] | Activity [2] | Activity [7] | Activity [9] | Activity [10] | Activity [11] | Activity [12]
4.4 nM: GI50 [14]
> 100 nM: GI50 [8]
inactive: Activity [3] | Activity [4] | Activity [5] | Activity [6]

CCCC[C@@H](O)C[C@@H](C)C[C@H](NC(=O)[C@@H]1C[C@H](C)CN1C(=O)/C=C/[C@@H](C)CC)C(=O)N[C@H](C(=O)NC(C)(C)C(=O)N[C@@H](CC(C)C)C(=O)N[C@@H](CC(C)C)C(=O)NC(C)(C)C(=O)NC(C)(C)C(=O)NCCC(=O)N[C@@H](C)CN(C)C)[C@H](O)C(C)C ({Hexenoyl(2E,4S-Me)}-[Pro(4S-Me)][X4][Leu(3R-OH)][Aib]LL[Aib][Aib][βAla]-{NH((S)CH(Me)CH2NMe2)})
active: Activity [1] | Activity [2] | Activity [7] | Activity [9] | Activity [10] | Activity [11] | Activity [12]
> 100 nM: GI50 [8]
inactive: Activity [3] | Activity [4] | Activity [5] | Activity [6]

CCC(=O)C[C@@H](O)C[C@@H](C)C[C@H](NC(=O)[C@@H]1C[C@H](C)CN1C(=O)/C=C/[C@@H](C)CC)C(=O)N[C@H](C(=O)NC(C)(C)C(=O)N[C@@H](CC(C)C)C(=O)N[C@@H](CC(C)C)C(=O)NC(C)(C)C(=O)NC(C)(C)C(=O)NCCC(=O)N[C@@H](C)CN(C)C)[C@H](O)C(C)C ({Hexenoyl(2E,4S-Me)}-[Pro(4S-Me)][X1][Leu(3R-OH)][Aib]LL[Aib][Aib][βAla]-{NH((S)CH(Me)CH2NMe2)})
active: Activity [1] | Activity [2] | Activity [7] | Activity [9] | Activity [10] | Activity [11] | Activity [12]
inactive: Activity [3] | Activity [4] | Activity [5] | Activity [6]

CCCC[C@@H](O)C[C@@H](C)C[C@H](NC(=O)[C@@H]1C[C@H](C)CN1C(=O)/C=C/[C@@H](C)CC)C(=O)N[C@H](C(=O)NC(C)(C)C(=O)N[C@@H](CC(C)C)C(=O)N[C@@H](CC(C)C)C(=O)NC(C)(C)C(=O)NC(C)(C)C(=O)NCCC(=O)N[C@@H](C)CNC)[C@H](O)C(C)C ({Hexenoyl(2E,4S-Me)}-[Pro(4S-Me)][X4][Leu(3R-OH)][Aib]LL[Aib][Aib][βAla]-{NH((S)CH(CH3)CH2NHMe)})
active: Activity [1] | Activity [2] | Activity [7] | Activity [9] | Activity [10] | Activity [11] | Activity [12]
inactive: Activity [3] | Activity [4] | Activity [5] | Activity [6]
> 100 nM: GI50 [8]

CCC(=O)CCC[C@@H](C)C[C@H](NC(=O)[C@@H]1C[C@H](C)CN1C(=O)/C=C/[C@@H](C)CC)C(=O)N[C@H](C(=O)NC(C)(C)C(=O)N[C@@H](CC(C)C)C(=O)N[C@@H](CC(C)C)C(=O)NC(C)(C)C(=O)NC(C)(C)C(=O)NCCC(=O)N[C@@H](C)CNC)[C@H](O)C(C)C ({Hexenoyl(2E,4S-Me)}-[Pro(4S-Me)][X3][Leu(3R-OH)][Aib]LL[Aib][Aib][βAla]-{NH((S)CH(CH3)CH2NHMe)})
inactive: Activity [3] | Activity [4] | Activity [5] | Activity [6]
> 100 nM: GI50 [8]
active: Activity [1] | Activity [2] | Activity [7] | Activity [9] | Activity [10] | Activity [11] | Activity [12]
